Results on one compound are retold here after ChEMBL document CHEMBL4425094, “Novel Benzo[a]quinolizidine Analogs Induce Cancer Cell Death through Paraptosis and Apoptosis” (J Med Chem, 2016).

Assay [1] concerns PC-3. The experiment in a line: Induction of cell cycle arrest in human PC3 cells assessed as accumulation in S phase at 0.5 uM after 24 hrs by […]propidium iodide based flow cytometric analysis (reference value: 21 to 31.6 %). The format is functional. (Flow cytometry measures light scatter and fluorescence of single cells or particles in a stream.)
Another assay deals with DU-145. The experiment in a line: Cytotoxicity against human DU145 cells assessed as cell growth inhibition after 24 hrs by MTT assay. Particulars: DU-145, 24 h. Format: functional, cell-based. A digest of the protocol:
(§1)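 Cells seeded 24 h in RPMI 1640 + 10% FBS. RWPE-1 was kept in K-SFM with bovine pituitary extract and EGF. Cells then exposed to compounds for 24 h at 37 °C, 5% CO2, with DMSO vehicle and docetaxel as positive control. MTT added for 4 h, absorbance read at 570 nm. Triplicate runs, IC50 reported as mean of three experiments.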

In assay [2] the test system is PC-3. The experiment in a line: Induction of autophagy in human PC3 cells transfected with mRFP-GFP-LC3 assessed as pervacuolar distribution of LC3 at 1 uM after 8 hrs by fluorescence microscopic analysis. The format is functional, cell-based. The method, boiled down: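 PC3 cells transfected with an mRFP-GFP-LC3 reporter plasmid, then treated 8 h with 1 μM test agent or 0.5 μM rapamycin (autophagy inducer). Imaged by confocal fluorescence microscopy: yellow puncta (overlapping red/green) scored as autophagosomes, red-only puncta as autolysosomes, since GFP is quenched in acidic lysosomes.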

Assay [3] relates to PC-3. The experiment in a line: Induction of apoptosis in human PC3 cells assessed as viable cells at 1 uM after 24 hrs by Annexin V-FITC/propidium iodide based flow cytometric analysis (reference value: 95.4 %). Format: functional. The following applies: PC-3, 24 h, read-out: Activity. The method, boiled down:
(§2)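 PC3 cells exposed to 0.5, 1 or 2 μM for 24 h, then stained with Annexin V-FITC and PI and analyzed by FACSCalibur flow cytometry. Populations assigned as necrotic (Annexin V−/PI+), late apoptotic (double positive), normal (Annexin V−/PI−) and early apoptotic (Annexin V+/PI−). DMSO vehicle control.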

Assay [4] relates to PC-3. In words: Induction of apoptosis in human PC3 cells assessed as early apoptotic cells at 1 uM after 24 hrs by Annexin V-FITC/propidium iodide based flow cytometric analysis (reference value: 2.3 %). Format: functional. The method, boiled down: as §2
The test system of assay [5] is PC-3. In words: Induction of apoptosis in human PC3 cells assessed as necrotic cells at 0.5 uM after 24 hrs by Annexin V-FITC/propidium iodide based flow cytometric analysis (reference value: 1.1 %). Format: functional. The method, boiled down:
as §2

The subject of assay [6] is PC-3. In words: Induction of cell cycle arrest in human PC3 cells assessed as accumulation in S phase at 2 uM after 24 hrs by […]propidium iodide based flow cytometric analysis (reference value: 21 to 31.6 %). Format: functional.
Assay [7] deals with PC-3M. The experiment in a line: Antiproliferation activity against human PC3M-lluc-C6 cells xenografted in athymic Balb/c mouse assessed as decrease in cell viability at 15 mg/kg, ip administered every 2 days for 18 days by Ki-67 staining based microscopic analysis. Format: functional, organism-based. The method, boiled down:
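Male BALB/c-nu mice, 6 weeks old, each given 5 × 10^6 PC3M-luc-C6 cells subcutaneously in the right anterior flank. At ~0.1 cm3 tumor, groups of n = 5 received 15 mg/kg i.p. every 2 days. Docetaxel 15 mg/kg was the positive control. Tumor tissue stained with H&E or anti-Ki67 (1:500) overnight at 4 °C, HRP/DAB, hematoxylin counterstain, examined by microscopy.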

Assay [8] concerns PC-3. The experiment in a line: Induction of ER stress in human PC3 cells assessed as formation of vacuoles after 8 to 24 hrs […]. The format is functional, cell-based. (In general: Immunoblotting shows a protein as a band on a membrane.)
The subject of assay [9] is PC-3. The experiment in a line: Induction of cell cycle arrest in human PC3 cells assessed as accumulation in G0/G1 phase at 2 uM after 24 hrs by […]propidium iodide based flow cytometric analysis (reference value: 43.5 to 62.5 %). The format is functional.
The test system of assay [10] is PC-3. In words: Cytotoxicity in human PC3 cells assessed as reduction in cell viability incubated for 22 hrs after ER stress inhibitor 4-PBA exposure for 2 hrs by MTT assay. The format is functional, cell-based. A digest of the protocol: (§3)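 PC3 cells pretreated 2 h with 4-PBA (100 μM), then compound added for a further 22 h. Viability measured by MTT. GRP78 assessed by Western blot, along with XBP1 mRNA splicing analysis. Morphology by phase contrast.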
(Formazan colour is commonly taken as a measure of viable cells.)

For assay [11], the system named is PC-3. The experiment in a line: Induction of apoptosis in human PC3 cells assessed as late apoptotic cells at 2 uM after 24 hrs by Annexin V-FITC/propidium iodide based flow cytometric analysis (reference value: 1.1 %). The format is functional. The method, boiled down:
as §2

Assay [12] concerns PC-3M. The experiment in a line: Antitumor activity against human PC3M-lluc-C6 cells xenografted in athymic Balb/c mouse assessed as decrease in tumor burden by measuring photon intensity at 15 mg/kg, ip measured on day 18 by bioluminescence method (reference value: 2.332 x 10^10 photons/s/cm2). Format: functional.
In assay [13] the test system is PC-3. In words: Induction of ER stress in human PC3 cells assessed as GRP78 upregulation incubated for 22 hrs after ER stress inhibitor 4-PBA exposure for 2 hrs by Western blot analysis. Format: functional, cell-based. The method, boiled down: as §3
Assay [14] has as its system PC-3. In words: Cytotoxicity against human PC3 cells assessed as reduction in cell viability at 1 uM after 24 hrs in presence of […] inhibitor E-64d by MTT assay. Format: functional, cell-based. A digest of the protocol:
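PC3 cells pretreated with autophagy inhibitor 3-MA or E64d, then given 1 μM compound for 24 h. Viability measured by MTT (4 h, 570 nm). Morphology checked by phase-contrast microscopy.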

Assay [15] relates to PC-3. The experiment in a line: Induction of apoptosis in human PC3 cells assessed as early apoptotic cells at 2 uM after 24 hrs by Annexin V-FITC/propidium iodide based flow cytometric analysis (reference value: 2.3 %). Format: functional. A digest of the protocol:
as §2

In assay [16] the test system is PC-3. The experiment in a line: Induction of autophagy in human PC3 cells assessed as conversion of LC3B1 to LC3B2 after 24 hrs by Western blot analysis. The format is functional, cell-based. A digest of the protocol:
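PC3 cells in RPMI 1640 with 10% FBS, treated with compound for timed intervals. DMSO vehicle control. Lysis in RIPA buffer, 40 μg protein per lane on SDS-PAGE, transfer to nitrocellulose. Primary antibodies overnight at 4 °C, HRP-secondary 45 min, ECL detection. GAPDH or β-actin used as loading control.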

The subject of assay [17] is PC-3M. The experiment in a line: Induction of immature autophagy i in human PC3M-lluc-C6 cells xenografted in athymic Balb/c mouse assessed as increase in LC3 protein levels at 15 mg/kg, ip administered every 2 days for 18 days by Western blot and immunohistochemical staining method. Format: functional, organism-based. A digest of the protocol: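 Male athymic BALB/c-nu mice (6 weeks) carried subcutaneous right-flank PC3M-luc-C6 xenografts (5 × 10^6 cells). At ~0.1 cm3 they were grouped (n = 5) and given 15 mg/kg i.p. suspension every 2 days; placebo and docetaxel 15 mg/kg were controls. Tumors were analyzed by Western blot and by immunohistochemistry (anti-LC3 1:800, anti-p62 1:500, overnight 4 °C, HRP/DAB, hematoxylin counterstain).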

Assay [18] concerns PC-3. The experiment in a line: Growth inhibition of human PC3 cells at IC30 in presence of MG139 assessed as combination index by MTT assay. The format is functional. A digest of the protocol: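 PC3 cells incubated with increasing concentrations of compound combined with a second agent (bortezomib or partner compound). Viability determined, combination index calculated: CI < 1 synergism, = 1 additive, > 1 antagonism.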

The subject of a further assay is MCF7. The experiment in a line: Cytotoxicity against human MCF7 cells assessed as cell growth inhibition after 24 hrs by MTT assay. Format: functional, cell-based. Particulars: MCF7, 24 h. The method, boiled down:
as §1

Assay [19] deals with PC-3M. In words: Antitumor activity against human PC3M-lluc-C6 cells xenografted in athymic Balb/c mouse assessed as tumor growth inhibition at 15 mg/kg, ip administered every 2 days for 18 days. The format is functional. Particulars: read-out: TGI.

Calls of active or inactive are those of the source. The calls are words filed in the database; no cut-off is given here.

By IC50 is commonly meant the concentration needed to halve the response being measured. Regarding `Cc1cc(C)cc(COc2cc3c(cc2OCc2cc(C)cc(C)c2)[C@@H]2C[C@H](O)C[C@@H](C)N2CC3)c1` (racemic), the Activity is 16.1 - 21.3% in the assay with PC-3 [1]; 5.9% in the assay on PC-3 [4]; 1% with PC-3 [5]; 6.38 - 9.05% in the assay with PC-3 [6]; 80.2 - 81.4% with PC-3 [9]; 36.4% with PC-3 [11]. Besides, the Activity is reported as 1.766 ×10⁹ /s/cm2 in the assay on PC-3M [12] and 20.5% in the assay on PC-3 [15]. In addition, the IC50 was found to be 1.96 µM with DU-145 and 0.51 µM in the assay on MCF7. For the same compound, the result in the assay with PC-3 [2], in the assay on PC-3 [8], with PC-3 [16] and in the assay with PC-3M [17] was Active. Further, the viability at 1 µM in the assay on PC-3 [3] came to 90%. In the assay with PC-3M [7], the inhibition entry was “Active”. The outcome with PC-3 [10], in the assay on PC-3 [13] and with PC-3 [14] was inactive. In addition, in the assay with PC-3 [18], the CI was 0.1 - 0.3. In the assay on PC-3M [19], the inhibition in vivo at 15 mg/kg was found to be 40.5%.
